The text below walks through data of ChEMBL document CHEMBL1240366, “Blockade of X4-tropic HIV-1 cellular entry by GSK812397, a potent noncompetitive CXCR4 receptor antagonist” (Antimicrob Agents Chemother, 2010).

The structures appear in SMILES notation. pIC50: −log10 of the molar value. Calls of active or inactive are those of the source. The rule behind the calls is not given here. Some results are limits rather than exact numbers.

The subject of series [1] is Human immunodeficiency virus 1. Kind of series: Antiviral activity against HIV1 isolate 05-121772 assessed as inhibition of viral replication after 7 days by scintillation counting. Format: functional, organism-based. To be noted: Human immunodeficiency virus 1, isolate 05-121772, 168 h.
The subject of series [2] is Human immunodeficiency virus 1. Kind of series: Antiviral activity against HIV1 isolate 05-121778 assessed as inhibition of viral replication after 7 days by scintillation counting. Format: functional, organism-based. To be noted: Human immunodeficiency virus 1, isolate 05-121778, 168 h.
Series [3] addresses C-X-C chemokine receptor type 4 (Homo sapiens) (UniProt P61073). Kind of series: Antagonist activity at human CXCR4 expressed in HEK293 cells assessed as inhibition of SDF1-induced increase in intracellular calcium level treated 15 mins before agonist challenge measured after 1 hr by FLIPR assay relative to control. Format: functional, cell-based. In a few lines: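 HEK-293 cells transiently transduced by BacMam with CXCR4 (MOI 50) and chimeric Gqi5 (MOI 12.5), plated 40,000 per well, left 24 h at 37°C for expression. Cells then loaded with calcium dye in DMEM/F-12 containing 2.5 mM probenecid and 0.1% BSA for 1 h at 37°C. Intracellular calcium read by FLIPR. For antagonism, compound was added 15 min before SDF-1, used at an EC80 concentration.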
In general terms: A change in cytosolic calcium serves as a functional read-out for many receptors and channels.

Series [4] is described as follows: Oral bioavailability in rat at 3 mg/kg administered as single dose after 24 hrs by liquid chromatography-mass spectroscopy. The class given is ADME, organism-based. To be noted: in vivo.
Series [5] has as its system Human immunodeficiency virus 1. Nature of the series: Antiviral activity against HIV1 Bal infected in human HOS cells after 72 hrs by luminescence assay. The class given is functional, organism-based. To be noted: Human immunodeficiency virus 1, Bal. The method in brief:
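R5-tropic virus infection of HOS cells (hCXCR4/hCCR5/hCD4, LTR-luciferase reporter). Cells were plated in DMEM with 2% FCS overnight, pre-incubated with compound for 1 h, then given virus pre-mixed with compound. Incubation was 72 h at 37°C. Read-out was luciferase luminescence. IC50 from a four-parameter logistic fit.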

The subject of series [6] is PBMC. Nature of the series: Cytotoxicity against human PBMC infected with HIV1 3B after 96 hrs by celltiter glow assay.
Series [7] is described as follows: Oral bioavailability in monkey at 3 mg/kg administered as single dose after 24 hrs by liquid chromatography-mass spectroscopy. To be noted: rhesus monkey, in vivo. Format: ADME, organism-based, Macaca mulatta.
Series [8] concerns the target Cytochrome P450 3A4 (Homo sapiens, UniProt P08684). Nature of the series: Inhibition of CYP3A4 up to 30 uM. The class given is ADME.
Series [9] has as its target C-X-C chemokine receptor type 4 (Homo sapiens) (UniProt P61073). Nature of the series: Inhibition of CXCR4-mediated chemotaxis in SDF1-stimulated human U937 cells treated 15 mins before SDF1 challenge measured after 2 hrs by luminescence assay. Format: cell-based. To be noted: U-937. The method in brief:
(§1)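 U937 cells (endogenous CXCR4) in RPMI with 2% FCS and 10 mM HEPES, 5 × 10^6 cells/ml, preincubated 15 min with compound, then placed above a 5.0 μm filter. The lower chamber held the same compound concentration plus SDF-1. Migration ran 2 h. Migrated cells were quantified by ATP luminescence. Viability was checked under identical conditions. For mode of action, SDF-1 concentration-response curves were run at increasing compound concentrations.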

The target is the same in series [10]. Kind of series: Agonist activity at human CXCR4 expressed in HEK293 cells assessed as effect intracellular calcium level after 1 hr by FLIPR assay. Format: functional, cell-based.
Series [11] has as its system Human immunodeficiency virus 1. Kind of series: Antiviral activity against HIV1 isolate 05-121786 assessed as inhibition of viral replication after 7 days by scintillation counting. Format: functional, organism-based. To be noted: Human immunodeficiency virus 1, isolate 05-121786, 168 h.
Series [12] addresses C-X-C chemokine receptor type 4 (Homo sapiens) (UniProt P61073). Kind of series: Noncompetitive inhibition of CXCR4-mediated chemotaxis in SDF1-stimulated human U937 cells treated 15 mins before SDF1 challenge measured after 2 hrs by luminescence assay. Format: cell-based. To be noted: U-937. In a few lines: as §1
Series [13] relates to Human immunodeficiency virus 1. Nature of the series: Antiviral activity against HIV1 isolate 05-121795 assessed as inhibition of viral replication after 7 days by scintillation counting. Format: functional, organism-based. To be noted: Human immunodeficiency virus 1, isolate 05-121795, 168 h.
Series [14] relates to HOS. Nature of the series: Cytotoxicity against human HOS cells infected with HIV1 3B after 72 hrs by celltiter glow assay. Format: cell-based.
The subject of series [15] is Human immunodeficiency virus 1. Nature of the series: Antiviral activity against HIV1 isolate 05-121797 assessed as inhibition of viral replication after 7 days by scintillation counting. Format: functional, organism-based. To be noted: Human immunodeficiency virus 1, isolate 05-121797, 168 h.
In series [16] the test system is Human immunodeficiency virus 1. Kind of series: Antiviral activity against HIV1 isolate 05-121796 assessed as inhibition of viral replication after 7 days by scintillation counting. To be noted: Human immunodeficiency virus 1, isolate 05-121796, 168 h. The class given is functional, organism-based.
The target of series [17] is T1, Cytochrome P450 1A2 (Homo sapiens, UniProt P05177).
T1 sequence (P05177 whole entry): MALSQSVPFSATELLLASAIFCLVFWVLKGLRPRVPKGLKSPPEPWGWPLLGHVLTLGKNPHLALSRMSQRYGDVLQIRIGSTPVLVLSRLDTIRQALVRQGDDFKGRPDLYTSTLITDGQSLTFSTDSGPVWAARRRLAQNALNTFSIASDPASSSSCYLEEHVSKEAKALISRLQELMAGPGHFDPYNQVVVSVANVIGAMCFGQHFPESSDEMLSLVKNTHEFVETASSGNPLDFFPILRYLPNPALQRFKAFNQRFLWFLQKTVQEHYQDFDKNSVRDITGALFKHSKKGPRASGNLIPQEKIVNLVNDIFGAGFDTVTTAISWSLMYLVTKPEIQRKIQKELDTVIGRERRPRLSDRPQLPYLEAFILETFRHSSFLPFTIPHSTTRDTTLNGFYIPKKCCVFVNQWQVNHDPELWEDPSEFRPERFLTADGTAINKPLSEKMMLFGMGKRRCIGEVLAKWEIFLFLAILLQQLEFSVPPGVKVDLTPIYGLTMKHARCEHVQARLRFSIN
Kind of series: Inhibition of CYP1A2 up to 30 uM. Format: ADME.

The test system of series [18] is Human immunodeficiency virus 1. Kind of series: Antiviral activity against HIV1 isolate 05-121801 assessed as inhibition of viral replication after 7 days by scintillation counting. The class given is functional, organism-based. To be noted: Human immunodeficiency virus 1, isolate 05-121801, 168 h.
For series [19], the system named is Human immunodeficiency virus 1. Nature of the series: Antiviral activity against HIV1 isolate 05-121777 assessed as inhibition of viral replication after 7 days by scintillation counting. Format: functional, organism-based. To be noted: Human immunodeficiency virus 1, isolate 05-121777, 168 h.
Series [20] in a line: Half life in monkey at 3 mg/kg, po administered as single dose by liquid chromatography-mass spectroscopy. Format: ADME, organism-based, Macaca mulatta. More on the design: dose 3 mg/kg, route oral. To be noted: rhesus monkey, in vivo. In a few lines:
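Single oral dose of 3 mg/kg. Plasma was sampled at serial times over 24 h and measured by LC-MS/MS. Half-life was derived by pharmacokinetic analysis.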

For series [21], the system named is Human immunodeficiency virus 1. Kind of series: Antiviral activity against HIV1 isolate 05-121771 assessed as inhibition of viral replication after 7 days by scintillation counting. Format: functional, organism-based. To be noted: Human immunodeficiency virus 1, isolate 05-121771, 168 h.
Series [22] relates to Human immunodeficiency virus 1. Nature of the series: Antiviral activity against HIV1 isolate 05-121782 assessed as inhibition of viral replication after 7 days by scintillation counting. The class given is functional, organism-based. To be noted: Human immunodeficiency virus 1, isolate 05-121782, 168 h.
Series [23] has as its system Human immunodeficiency virus 1. Kind of series: Antiviral activity against HIV1 isolate 05-121779 assessed as inhibition of viral replication after 7 days by scintillation counting. To be noted: Human immunodeficiency virus 1, isolate 05-121779, 168 h. The class given is functional, organism-based.
In series [24] the test system is HEK293. Nature of the series: Cytotoxicity against HEK293 cells after 24 hrs by MTS assay. To be noted: Homo sapiens, HEK293, 24 h. Format: cell-based. In a few lines: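 Viability in the cell-cell fusion format (BacMam-transduced HEK-293 cells mixed with HOS cells). Compound was added to the cell mix, and viability was read after 24 h with MTS dye.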
A general note: Tetrazolium assays rely on reduction of a dye to a coloured formazan, in cell work by metabolically active cells.

Sequence of C-X-C chemokine receptor type 4 (Homo sapiens) (P61073 whole entry): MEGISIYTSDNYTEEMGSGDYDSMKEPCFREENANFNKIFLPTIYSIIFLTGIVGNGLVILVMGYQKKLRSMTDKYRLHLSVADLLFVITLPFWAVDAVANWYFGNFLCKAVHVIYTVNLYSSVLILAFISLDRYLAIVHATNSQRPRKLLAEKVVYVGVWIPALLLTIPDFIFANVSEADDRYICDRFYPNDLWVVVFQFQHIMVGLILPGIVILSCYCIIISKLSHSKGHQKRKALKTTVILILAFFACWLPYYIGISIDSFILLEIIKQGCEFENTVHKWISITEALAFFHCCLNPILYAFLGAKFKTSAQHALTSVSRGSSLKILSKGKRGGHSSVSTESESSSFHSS
Sequence of Cytochrome P450 3A4 (P08684 whole entry): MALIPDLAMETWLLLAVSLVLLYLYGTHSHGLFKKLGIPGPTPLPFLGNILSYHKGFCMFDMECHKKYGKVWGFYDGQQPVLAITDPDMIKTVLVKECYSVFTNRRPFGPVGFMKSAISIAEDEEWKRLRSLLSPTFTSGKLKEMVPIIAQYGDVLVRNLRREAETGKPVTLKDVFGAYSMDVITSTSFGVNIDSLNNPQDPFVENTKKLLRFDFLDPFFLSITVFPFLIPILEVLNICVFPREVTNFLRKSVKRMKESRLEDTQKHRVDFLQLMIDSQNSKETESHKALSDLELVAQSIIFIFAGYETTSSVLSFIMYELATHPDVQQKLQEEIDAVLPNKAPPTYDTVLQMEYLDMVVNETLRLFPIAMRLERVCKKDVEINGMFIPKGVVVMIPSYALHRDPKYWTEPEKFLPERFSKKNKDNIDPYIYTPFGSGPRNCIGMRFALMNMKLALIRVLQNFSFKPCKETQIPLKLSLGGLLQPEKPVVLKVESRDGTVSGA

For the compound `CN1CCN(c2cccc3nc(CN(C)[C@H]4CCCc5cccnc54)c(CO)n23)CC1`, the pIC50 (as a rule, the IC50 on a negative log10 scale, so that one unit is a factor of ten) in [1] was 9.00; in [2] it was 9.00; in series [5] it was less than 5.60; in series [6] it was less than 6.00; in [11], 9.00; in [13], 9.00. Also, the pIC50 in series [14] is less than 6.00; in series [15], 9.00; in series [16], 9.00; in series [18], 9.00; in series [19], 9.00; in [21] it was 9.00. The pIC50 is 9.00 in series [22], 9.00 in [23] and less than 6.00 in series [24]. The figures for the inhibition in series [3] and in series [9] were 110% and “Dose-dependent effect”, respectively. In addition, the bioavailability (usually the share of a dose that reaches the circulation, judged against a reference dose that is usually intravenous) in [4] turned out to be 21%; in series [7] it was 17%. Further, the “inhibition (INH)” value in series [8] and in series [17] was “Not Active” each time. In series [10], the outcome was inactive. Besides, the inhibition (in general, the relative decrease from the control value, in per cent) in series [12] was “Active”. The half-life (in general, the time in which the quantity being followed falls by half) in [20] was greater than 12 h.
